Results on three substances are retold here after paper PMC4240344 (Bioconjugate Chemistry, 2014).

In experiment [1] the test system is integrin αvβ3/αvβ5 in xenografted U87MG glioma and human colon cancer tissues. The experiment can be described thus: Tumor tissue staining: blocking and RGD-specificity experiments. The conditions noted are these: 100 μM; for Staining of tumor tissues (RGD specificity): xenografted U87MG glioma and human colon cancer tissues, same conditions. Put shortly: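 Sections were frozen, acetone-fixed U87MG xenograft slices (5 μm) or deparaffinized, rehydrated human colon cancer slides. They were blocked with 10% goat serum (30 min, 37 °C), then incubated with 100 μM test compound for 1 h at RT, with or without 10 mM c(RGDfK)2 as blocker. After three PBS washes and DAPI mounting, ≥15 random fields per section were scored. Fluorescent area was given as % of total, mean ± standard deviation.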

For experiment [2], the system named is integrin αvβ3/αvβ5 in human carcinoma tissues. In words: Tumor tissue staining, concentration dependence, human carcinoma tissues. Put shortly:
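Human colon, squamous cell lung and gastric carcinoma slices (5 μm) were deparaffinized in xylene and rehydrated through graded alcohols. They were stained for 1 h with test compound at […], PBS-washed three times and mounted with DAPI medium. Images at 200× with equal exposure and equal brightness/contrast adjustment. Positive staining area was expressed as % of total area and plotted against concentration.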

For experiment [3], the system named is integrin αvβ3/αvβ5 in xenografted U87MG glioma tissues. Details: species or system human. To be noted: peptide 100 μM, antibody 2.5 μg/mL, 5-120 min. The method, boiled down: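 Frozen 5 μm slices of U87MG xenograft were fixed in ice-cold acetone for 10 min and air-dried at RT. They were incubated with 100 μM test compound at RT for 5, 15, 30, 60, 90 or 120 min, PBS-washed three times and mounted with DAPI medium. The antibody arm used 10% goat serum (30 min, 37 °C), then rabbit anti-integrin β3 (2.5 μg/mL) for the same times, then Cy3 goat anti-rabbit (1:100, 1 h). Images at 200× with equal exposure; positive area as % of total plotted against time.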

Experiment [4] has the same test system. Details: species or system human. The conditions noted are these: xenografted U87MG glioma slices, 1 h incubation, tested at 0.1-100 μM. Put shortly: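 U87MG xenografts were snap-frozen in OCT and cut into 5 μm slices. Slices were fixed in ice-cold acetone for 10 min and air-dried for 20 min, then incubated for 1 h with test compound at 0.1, 1.0, 10, 20, 50 or 100 μM. After three PBS washes and DAPI mounting, images were taken at 200× with equal exposure. Fluorescent area was given as % of total area against concentration.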

The subject of experiment [5] is integrin αvβ3/αvβ5 in human carcinoma tissues. The experiment can be described thus: Tumor tissue staining kinetics, time dependence, human carcinoma tissues. To be noted: 50 μM, 5-90 min.

Where only a bound is given, the exact number is not on record here.

For the substance “FITC-PEG4-E[PEG4-c(RGDfK)]2 (bicyclic or more) [FITC-3P-RGD2]”, the “Staining of tumor tissues (RGD specificity)” value (“Staining of tumor tissues” below) in experiment [1] was “positively stained”.

Regarding “FITC-E[c(RGDfK)]2 (bicyclic or more) [FITC-RGD2]”, the “Staining of tumor tissues” value in experiment [1] is given as “positively stained”.

Regarding “FITC-Glu[cyclo[Arg-Gly-Asp-D-Phe-Lys(SAA-PEG2-(1,2,3-triazole)-1-yl-4-methylamide)]]2 (bicyclic or more) [FITC-Galacto-RGD2]”, the “Staining of xenografted U87MG glioma tissues in the absence of blocker” value in experiment [1] (1 h, room temperature) is listed as “successfully stained”. Besides, the “Staining of tumor tissues” value in experiment [1] is “positively stained”. In addition, the “Minimal concentration for positive staining of colon carcinoma” value in experiment [2] (human colon carcinoma slices, 1 h incubation, tested at 1-50 μM) was ~5 µM. Moreover, the “Staining of gastric carcinoma tissue” value in experiment [2] (human gastric carcinoma tissue, 1-50 μM) is recorded as “little staining”. Also, in experiment [2] (human squamous cell lung cancer tissues, 1 h incubation), the “Concentration needed to achieve adequate fluorescence staining” value is > 25 µM. In addition, the “Incubation time to achieve maximal fluorescent intensity” value in experiment [3] is on record as ≤ 30 min. In experiment [4], the “Concentration range in which tissues were well stained” value is 10 to 100 µM. Further, the “Incubation time for positive staining of colon cancer tissues” value in experiment [5] is reported as ≤ 15 min.
